# Measured values as given in ChEMBL document CHEMBL1136894, “New antituberculotics originated from salicylanilides with promising in vitro activity against atypical mycobacterial strains” (Bioorg Med Chem, 2009).
# How the values were obtained:
# Mycobacterium kansasii [1] = assay: Antimycobacterial activity against Mycobacterium kansasii CNCTC My 235/80 after 21 days; assay type: functional; conditions: CNCTC My 235/80, 504 h
# Procedure, shortened: (§1)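 Compounds were added as DMSO solutions to Sula semisynthetic medium at 250, 125, 62, 32, 16, 8, 4, 2 and 1 µmol/L. Two M. kansasii strains were used: CNCTC My 235/80 and clinical isolate 6509/96, each with strain dilution 10^-4. Incubation was at 37 °C, and MIC was read at 7, 14 and 21 days.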
# Mycobacterium avium [2] = assay: Antimycobacterial activity against Mycobacterium avium CNCTC My 330/88 after 14 days; assay type: functional; conditions: CNCTC My 330/88, 336 h
# Procedure, shortened: (§2)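 Broth dilution in Sula semisynthetic medium, compounds added as DMSO solutions at 250, 125, 62, 32, 16, 8, 4, 2 and 1. Strains came from the Czech National Collection of Type Cultures; the M. tuberculosis inoculum was diluted 10^-3. Cultures were incubated at 37 °C, and MIC was read after 7, 14 and 21 days.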
# [3] = tested on: Mycobacterium tuberculosis; assay: Antimycobacterial activity against Mycobacterium tuberculosis CNCTC My 331/88 after 14 days; assay type: functional; conditions: CNCTC My 331/88, 336 h; procedure, shortened: as §2
# Mycobacterium kansasii [4] = assay: Antimycobacterial activity against Mycobacterium kansasii isolate 6509/96 after 14 days; assay type: functional; conditions: isolate 6509/96, 336 h; procedure, shortened: as §1
# Mycobacterium avium [5] = assay: Antimycobacterial activity against Mycobacterium avium CNCTC My 330/88 after 21 days; assay type: functional; conditions: CNCTC My 330/88, 504 h; procedure, shortened: as §2
# Mycobacterium kansasii [6] = assay: Antimycobacterial activity against Mycobacterium kansasii CNCTC My 235/80 after 7 days; assay type: functional; conditions: CNCTC My 235/80, 168 h; procedure, shortened: as §1
# [7] = Lipophilicity, log K by HPLC; assay type: physicochemical
# Procedure, shortened: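 Capacity factors k were measured by RP-HPLC and log k was calculated from them.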
# [8] = tested on: Mycobacterium tuberculosis; assay: Antimycobacterial activity against Mycobacterium tuberculosis CNCTC My 331/88 after 21 days; assay type: functional; conditions: CNCTC My 331/88, 504 h; procedure, shortened: as §2
# Mycobacterium kansasii [9] = assay: Antimycobacterial activity against Mycobacterium kansasii isolate 6509/96 after 21 days; assay type: functional; conditions: isolate 6509/96, 504 h; procedure, shortened: as §1
# Mycobacterium kansasii [10] = assay: Antimycobacterial activity against Mycobacterium kansasii CNCTC My 235/80 after 14 days; assay type: functional; conditions: CNCTC My 235/80, 336 h; procedure, shortened: as §1
# Mycobacterium kansasii [11] = assay: Antimycobacterial activity against Mycobacterium kansasii isolate 6509/96 after 7 days; assay type: functional; conditions: isolate 6509/96, 168 h; procedure, shortened: as §1
SMILES,MIC (Mycobacterium kansasii [1]) [µM],MIC (Mycobacterium avium [2]) [µM],MIC [3] [µM],MIC (Mycobacterium kansasii [4]) [µM],MIC (Mycobacterium avium [5]) [µM],MIC (Mycobacterium kansasii [6]) [µM],log K [7],MIC [8] [µM],MIC (Mycobacterium kansasii [9]) [µM],MIC (Mycobacterium kansasii [10]) [µM],MIC (Mycobacterium kansasii [11]) [µM]
O=C(N[C@H](Cc1ccccc1)C(=O)Oc1ccc(Cl)cc1C(=O)Nc1ccc(Cl)c(Cl)c1)OCc1ccccc1,8,16,2,8,32,4,1.303,2,8,4,8
O=C(N[C@@H](Cc1ccccc1)C(=O)Oc1ccc(Cl)cc1C(=O)Nc1ccc(Cl)cc1)OCc1ccccc1,16,16,4,16,16,8,1.0971,4,16,16,8
CC(C)[C@@H](NC(=O)OCc1ccccc1)C(=O)Oc1ccc(Cl)cc1C(=O)Nc1cccc(Cl)c1,16,32,8,16,32,8,0.8954,8,16,16,8
O=C(CNC(=O)OCc1ccccc1)Oc1ccc(Cl)cc1C(=O)Nc1ccc(Cl)c(Cl)c1,16,16,1,8,32,8,0.8639,2,8,8,8
CC(C)[C@H](NC(=O)OCc1ccccc1)C(=O)Oc1ccc(Cl)cc1C(=O)Nc1cccc(Cl)c1,16,16,4,16,16,8,0.8972,4,16,16,8
O=C(N[C@H](Cc1ccccc1)C(=O)Oc1ccc(Cl)cc1C(=O)Nc1cccc(Cl)c1)OCc1ccccc1,16,16,4,16,32,8,1.0476,4,16,16,8
CC(C)[C@@H](NC(=O)OCc1ccccc1)C(=O)Oc1ccc(Cl)cc1C(=O)Nc1ccc(Cl)c(Cl)c1,8,16,2,8,16,4,1.1559,4,16,4,8
C[C@@H](NC(=O)OCc1ccccc1)C(=O)Oc1ccc(Cl)cc1C(=O)Nc1ccc(Cl)c(Cl)c1,16,16,2,8,32,8,0.938,4,8,8,4
C[C@H](NC(=O)OCc1ccccc1)C(=O)Oc1cc(Cl)ccc1C(=O)Nc1ccc(Cl)cc1,8,16,4,8,16,4,0.6337,8,16,8,8
C[C@H](NC(=O)OCc1ccccc1)C(=O)Oc1ccc(Cl)cc1C(=O)Nc1ccc(Cl)c(Cl)c1,8,16,2,16,32,4,0.9408,4,16,4,8
CC(C)[C@H](NC(=O)OCc1ccccc1)C(=O)Oc1ccc(Cl)cc1C(=O)Nc1ccc(Cl)cc1,16,16,4,8,16,8,0.9417,4,16,16,8
NNC(=O)c1ccncc1 [ISONIAZID],> 250,> 250,0.5,8,> 250,> 250,,0.5,8,> 250,4
C[C@H](NC(=O)OCc1ccccc1)C(=O)Oc1ccc(Cl)cc1C(=O)Nc1cccc(Cl)c1,16,32,4,16,62.5,16,0.6995,8,16,16,8
C[C@@H](NC(=O)OCc1ccccc1)C(=O)Oc1ccc(Cl)cc1C(=O)Nc1ccc(Cl)cc1,16,16,4,8,16,8,0.7294,4,16,16,8
O=C(N[C@@H](Cc1ccccc1)C(=O)Oc1ccc(Cl)cc1C(=O)Nc1cccc(Cl)c1)OCc1ccccc1,32,32,16,32,62.5,32,1.0465,16,32,32,32
O=C(N[C@@H](Cc1ccccc1)C(=O)Oc1ccc(Cl)cc1C(=O)Nc1ccc(Cl)c(Cl)c1)OCc1ccccc1,8,16,2,8,32,4,1.3056,2,8,4,8
C[C@@H](NC(=O)OCc1ccccc1)C(=O)Oc1ccc(Cl)cc1C(=O)Nc1cccc(Cl)c1,16,32,8,16,32,16,0.699,8,16,16,8
C[C@@H](NC(=O)OCc1ccccc1)C(=O)Oc1ccc(Cl)cc1C(=O)Nc1ccc(Br)cc1,8,16,2,16,16,4,0.7527,4,16,8,8
O=C(N[C@@H](Cc1ccccc1)C(=O)Oc1ccc(Cl)cc1C(=O)Nc1ccc(Br)cc1)OCc1ccccc1,8,16,4,16,16,4,1.1258,8,16,8,16
C[C@@H](NC(=O)OCc1ccccc1)C(=O)Oc1cc(Cl)ccc1C(=O)Nc1ccc(Cl)cc1,8,16,4,8,16,8,0.6334,8,16,8,4
CC(C)[C@H](NC(=O)OCc1ccccc1)C(=O)Oc1ccc(Cl)cc1C(=O)Nc1ccc(Cl)c(Cl)c1,8,16,2,8,32,4,1.1567,4,8,4,8
CC(C)[C@H](NC(=O)OCc1ccccc1)C(=O)Oc1cc(Cl)ccc1C(=O)Nc1ccc(Cl)cc1,8,16,4,8,16,4,0.8804,8,16,8,4
O=C(N[C@H](Cc1ccccc1)C(=O)Oc1ccc(Cl)cc1C(=O)Nc1ccc(Cl)cc1)OCc1ccccc1,8,16,4,8,16,8,1.0678,4,16,8,8
CC(C)[C@@H](NC(=O)OCc1ccccc1)C(=O)Oc1ccc(Cl)cc1C(=O)Nc1ccc(Cl)cc1,16,16,4,8,16,8,0.9421,4,16,8,8
